Measured values: ChEMBL document CHEMBL3244097, “Fluorinated retinoic acids and their analogues. 1. Synthesis and Biological activity of (4-methoxy-2,3,6-trimethylphenyl)nonatetraenoic acid analogues” (J Med Chem, 1979)

Columns and labels:
Mus musculus [1] = assay: Antipapilloma activity against Hart Swiss albino mouse assessed as decrease in chemically-induced papillomas compound treated ip for 5 days/week for 2 weeks; type: functional
In short: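 At least four doses were used. ED50, the dose giving a 50% decrease in papilloma diameter, was read from a plot of percent decrease versus log dose, fitted by least squares, with a correlation coefficient reported.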

Mus musculus [2] = assay: Antipapilloma activity against Hart Swiss albino mouse assessed as decrease in chemically-induced papillomas at 80 mg/kg, ip for 5 days/week for 2 weeks; type: functional; parameters: scale not given: the % may be the effect or the level left; conditions: route intraperitoneal
Mus musculus [3] = assay: Toxicity in mouse assessed as hypervitaminosis dose compound treated ip daily monday through friday in first week and monday through thursday in second week measured after 1 day of last injection; type: organism-based; conditions: in vivo, 24 h
In short: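 Normal mice received retinoid suspended in water containing 0.1% carboxymethylcellulose and 0.01% Triton X-100, given intraperitoneally daily Monday–Friday in week 1 and Monday–Thursday in week 2. Hypervitaminosis, taken as the measure of toxicity, was scored 1 day after the last injection.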

Mus musculus [4] = assay: Antipapilloma activity against Hart Swiss albino mouse assessed as decrease in chemically-induced papillomas at 1.25 mg/kg, ip for 5 days/week for 2 weeks; type: functional; parameters: scale not given: the % may be the effect or the level left; conditions: route intraperitoneal
Mus musculus [5] = assay: Antipapilloma activity against Hart Swiss albino mouse assessed as decrease in chemically-induced papillomas at 2.5 mg/kg, ip for 5 days/week for 2 weeks; type: functional; parameters: scale not given: the % may be the effect or the level left; conditions: route intraperitoneal
Mus musculus [6] = assay: Antipapilloma activity against Hart Swiss albino mouse assessed as decrease in chemically-induced papillomas at 10 mg/kg, ip for 5 days/week for 2 weeks; type: functional; parameters: scale not given: the % may be the effect or the level left; conditions: route intraperitoneal
Mus musculus [7] = assay: Antipapilloma activity against Hart Swiss albino mouse assessed as decrease in chemically-induced papillomas at 5 mg/kg, ip for 5 days/week for 2 weeks; type: functional; parameters: scale not given: the % may be the effect or the level left; conditions: route intraperitoneal
Mus musculus [8] = assay: Antipapilloma activity against Hart Swiss albino mouse assessed as decrease in chemically-induced papillomas at 40 mg/kg, ip for 5 days/week for 2 weeks; type: functional; parameters: scale not given: the % may be the effect or the level left; conditions: route intraperitoneal
Mus musculus [9] = assay: Antipapilloma activity against Hart Swiss albino mouse assessed as decrease in chemically-induced papillomas at 20 mg/kg, ip for 5 days/week for 2 weeks; type: functional; parameters: scale not given: the % may be the effect or the level left; conditions: route intraperitoneal
Mus musculus [10] = assay: Antipapilloma activity against Hart Swiss albino mouse assessed as decrease in chemically-induced papillomas at 1000 mg/kg, ip once weekly for 2 weeks; parameters: scale not given: the % may be the effect or the level left; conditions: route intraperitoneal
Mus musculus [11] = assay: Antipapilloma activity against Hart Swiss albino mouse assessed as decrease in chemically-induced papillomas at 600 mg/kg, ip once weekly for 2 weeks; parameters: scale not given: the % may be the effect or the level left; conditions: route intraperitoneal

COC(=O)/C=C(C)/C=C/C=C(C)/C(F)=C/c1c(C)cc(OC)c(C)c1C
ED50 (Mus musculus [1]): > 80 mg/kg/day
Activity (Mus musculus [2]): 3%
Activity (Mus musculus [3]): > 200 mg/kg/day

COC(=O)/C=C(C)/C=C/C(F)=C(C)\C=C\c1c(C)cc(OC)c(C)c1C
ED50 (Mus musculus [1]): > 80 mg/kg/day
Activity (Mus musculus [2]): 17%
Activity (Mus musculus [3]): 200 mg/kg/day

COc1cc(C)c(/C=C/C(C)=C/C=C(F)/C(C)=C/C(=O)O)c(C)c1C
ED50 (Mus musculus [1]): 2.7 mg/kg/day
Activity (Mus musculus [4]): 34%
Activity (Mus musculus [5]): 48%
Activity (Mus musculus [6]): 80%
Activity (Mus musculus [7]): 63%
Activity (Mus musculus [3]): 25 mg/kg/day

CCOC(=O)/C=C(C)/C=C/C=C(C)/C=C/c1c(C)cc(OC)c(C)c1C [ETRETINATE]
ED50 (Mus musculus [1]): 80 mg/kg/day
Activity (Mus musculus [6]): 9%
Activity (Mus musculus [2]): 47%
Activity (Mus musculus [8]): 33%
Activity (Mus musculus [9]): 29%
Activity (Mus musculus [3]): 100 mg/kg/day

COc1cc(C)c(/C=C/C(C)=C/C=C/C(C)=C/C(=O)O)c(C)c1C [ACITRETIN]
ED50 (Mus musculus [1]): 12.5 mg/kg/day
Activity (Mus musculus [6]): 43%
Activity (Mus musculus [7]): 18%
Activity (Mus musculus [8]): 90%
Activity (Mus musculus [9]): 66%
Activity (Mus musculus [3]): 100 mg/kg/day

COC(=O)/C=C(C)/C=C/C=C(\C=C\c1c(C)cc(OC)c(C)c1C)C(F)(F)F
ED50 (Mus musculus [1]): > 80 mg/kg/day
Activity (Mus musculus [2]): 25%
Activity (Mus musculus [3]): > 200 mg/kg/day

CCNC(=O)/C=C(C)/C=C/C=C(C)/C=C/c1c(C)cc(OC)c(C)c1C [MOTRETINIDE]
ED50 (Mus musculus [1]): 19.2 mg/kg/day
Activity (Mus musculus [6]): 23%
Activity (Mus musculus [7]): 11%
Activity (Mus musculus [8]): 73.8%
Activity (Mus musculus [9]): 54%
Activity (Mus musculus [3]): 50 mg/kg/day

COC(=O)/C=C(C)/C=C/C(F)=C(C)/C=C/c1c(C)cc(OC)c(C)c1C
ED50 (Mus musculus [1]): 13.8 mg/kg/day
Activity (Mus musculus [6]): 35%
Activity (Mus musculus [7]): 28%
Activity (Mus musculus [8]): 79%
Activity (Mus musculus [9]): 60%
Activity (Mus musculus [3]): 50 mg/kg/day

CCOC(=O)/C=C(C)/C(F)=C/C=C(C)/C=C/c1c(C)cc(OC)c(C)c1C
ED50 (Mus musculus [1]): 4 mg/kg/day
Activity (Mus musculus [6]): 76%
Activity (Mus musculus [2]): 82%
Activity (Mus musculus [7]): 43%
Activity (Mus musculus [8]): 69%
Activity (Mus musculus [9]): 62%
Activity (Mus musculus [3]): 50 mg/kg/day

CCOC(=O)/C=C(C)/C(F)=C/C=C(C)/C=C/C1=C(C)CCCC1(C)C
ED50 (Mus musculus [1]): 24.3 mg/kg/day
Activity (Mus musculus [6]): 33%
Activity (Mus musculus [2]): 83%
Activity (Mus musculus [8]): 67%
Activity (Mus musculus [9]): 33%
Activity (Mus musculus [3]): 100 mg/kg/day

CCOC(=O)/C(F)=C(C)/C=C/C=C(C)/C=C/C1=C(C)CCCC1(C)C
ED50 (Mus musculus [1]): > 20 mg/kg/day
Activity (Mus musculus [9]): 40%
Activity (Mus musculus [3]): 100 mg/kg/day

CCOC(=O)\C=C(/C=C/C=C(C)/C=C/c1c(C)cc(OC)c(C)c1C)C(F)(F)F
ED50 (Mus musculus [1]): > 80 mg/kg/day
Activity (Mus musculus [2]): -2%
Activity (Mus musculus [3]): > 200 mg/kg/day

CCNC(=O)/C=C(C)/C=C/C(F)=C(C)/C=C/c1c(C)cc(OC)c(C)c1C
ED50 (Mus musculus [1]): 80 mg/kg/day
Activity (Mus musculus [2]): 53%
Activity (Mus musculus [3]): 200 mg/kg/day

CCOC(=O)/C(F)=C(C)/C(F)=C/C=C(C)/C=C/c1c(C)cc(OC)c(C)c1C
ED50 (Mus musculus [1]): > 80 mg/kg/day
Activity (Mus musculus [2]): 17%
Activity (Mus musculus [3]): > 200 mg/kg/day

CCOC(=O)/C(F)=C(C)/C=C/C(F)=C(C)/C=C/c1c(C)cc(OC)c(C)c1C
ED50 (Mus musculus [1]): > 80 mg/kg/day
Activity (Mus musculus [2]): 35%
Activity (Mus musculus [3]): > 200 mg/kg/day

COc1cc(C)c(/C=C/C(C)=C(F)/C=C/C(C)=C/C(=O)O)c(C)c1C
ED50 (Mus musculus [1]): 7.1 mg/kg/day
Activity (Mus musculus [5]): 28%
Activity (Mus musculus [6]): 54%
Activity (Mus musculus [7]): 30%
Activity (Mus musculus [9]): 87%
Activity (Mus musculus [3]): 50 mg/kg/day

CCOC(=O)/C(F)=C(C)/C=C/C=C(C)/C=C/c1c(C)cc(OC)c(C)c1C
ED50 (Mus musculus [1]): > 10 mg/kg/day
Activity (Mus musculus [6]): 37%
Activity (Mus musculus [3]): 12.5 mg/kg/day

CCOC(=O)/C=C(C)/C(F)=C/C(F)=C(C)/C=C/c1c(C)cc(OC)c(C)c1C
ED50 (Mus musculus [1]): > 80 mg/kg/day
Activity (Mus musculus [2]): 33%
Activity (Mus musculus [3]): > 200 mg/kg/day

CCNC(=O)/C=C(C)/C(F)=C/C=C(C)/C=C/c1c(C)cc(OC)c(C)c1C
ED50 (Mus musculus [1]): < 10 mg/kg/day
Activity (Mus musculus [6]): 73%
Activity (Mus musculus [9]): 67%
Activity (Mus musculus [3]): 50 mg/kg/day

CCOC(=O)/C=C(C)/C=C/C=C(C)/C=C(\F)c1c(C)cc(OC)c(C)c1C
ED50 (Mus musculus [1]): > 40 mg/kg/day
Activity (Mus musculus [8]): 40%

CCOC(=O)/C=C(C)/C=C/C=C(C)/C=C(/F)c1c(C)cc(OC)c(C)c1C
ED50 (Mus musculus [1]): > 40 mg/kg/day
Activity (Mus musculus [8]): 26%

COC(=O)/C=C(C)/C=C/C(F)=C(C)/C=C/C1=C(C)CCCC1(C)C
ED50 (Mus musculus [1]): < 80 mg/kg/day
Activity (Mus musculus [2]): 60%
Activity (Mus musculus [3]): 200 mg/kg/day

CCOC(=O)/C=C(C)/C(F)=C\C=C(C)\C=C\c1c(C)cc(OC)c(C)c1C
ED50 (Mus musculus [1]): 80 mg/kg/day
Activity (Mus musculus [2]): 56%
Activity (Mus musculus [3]): 200 mg/kg/day

COC(=O)/C=C(C)/C=C(F)/C=C(C)/C=C/c1c(C)cc(OC)c(C)c1C (mixture of isomers)
ED50 (Mus musculus [1]): > 80 mg/kg/day
Activity (Mus musculus [2]): 25%
Activity (Mus musculus [3]): > 200 mg/kg/day

CCOC(=O)/C=C(C)/C=C/C=C(C)/C=C/C1=C(C)CCCC1(C)C
ED50 (Mus musculus [1]): 48 mg/kg/day
Activity (Mus musculus [2]): 47%
Activity (Mus musculus [8]): 36%
Activity (Mus musculus [10]): 85%
Activity (Mus musculus [3]): 50 mg/kg/day
Activity (Mus musculus [11]): 76%
